Consider nine molecules from ChEMBL document CHEMBL1125495, “Inhibitors of human renin with C-termini derived from amides and esters of alpha-mercaptoalkanoic acids” (J Med Chem, 1992).

What is called inhibition is the percentage by which the read-out fell short of the control. In general, IC50 refers to the midpoint of a concentration-inhibition curve.

For assay [1], the target named is T1, Renin (Homo sapiens) (UniProt P00797).
T1 sequence (whole entry): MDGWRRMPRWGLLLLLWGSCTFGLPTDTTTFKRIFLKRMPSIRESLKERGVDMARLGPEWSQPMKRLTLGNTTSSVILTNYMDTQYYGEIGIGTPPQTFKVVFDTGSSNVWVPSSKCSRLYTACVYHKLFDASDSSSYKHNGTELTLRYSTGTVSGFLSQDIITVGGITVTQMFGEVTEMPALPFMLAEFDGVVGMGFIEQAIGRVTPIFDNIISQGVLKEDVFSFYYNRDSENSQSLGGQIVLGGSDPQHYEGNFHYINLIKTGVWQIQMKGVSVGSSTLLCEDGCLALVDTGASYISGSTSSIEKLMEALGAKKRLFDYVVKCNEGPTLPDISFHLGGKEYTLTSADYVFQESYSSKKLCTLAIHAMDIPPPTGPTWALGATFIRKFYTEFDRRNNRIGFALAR
In words: In vivo inhibition of plasma renin activity in sodium deficient rhesus monkeys after iv administration (dose 0.1 mg/kg, determined at peak deltaMAP). To be noted: Cercopithecidae, target entry is the homologue from another species, at 0.1 mg/kg. The class given is functional, organism-based. Details: dose 0.1 mg/kg. In a few lines:
(§1)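 Sodium-deficient rhesus monkeys (N = 2) were kept on a low-sodium diet, given furosemide the evening before, and fasted 18 h. Compound was given iv through a venous catheter in 0.05% acetic acid/5% dextrose/H2O, 20 min after vehicle. Blood was drawn periodically via an arterial access port for plasma renin activity. Percent inhibition was taken at peak ΔMAP.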

Assay [2] relates to Rhesus monkey. In words: In vivo effect on heart rate(peak deltaHR) in sodium deficient rhesus monkeys after iv administration (dose 0.1 mg/kg). It counts as functional, Cercopithecidae. In a few lines: (§2)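 Conscious male and female rhesus monkeys (N = 2) with chronic arterial access ports for direct MAP and heart-rate monitoring, and venous catheters for dosing. Animals were kept on a low-sodium diet, given furosemide the evening before, and fasted 18 h before and during the study. Compound was given iv in 0.05% acetic acid/5% dextrose/H2O, 20 min after a vehicle control dose. Peak changes were averaged, and the hypotensive half-life was read from time plots.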

Assay [3] has as its system Rhesus monkey. In words: Half life of hypotensive effect in sodium deficient rhesus monkeys after iv administration (dose 0.1 mg/kg). The class given is functional, organism-based. On the set-up: dose 0.1 mg/kg. The conditions noted are these: Cercopithecidae. In outline: as §2
The test system of assay [4] is Rhesus monkey. In words: In vivo effect on mean arterial pressure(peak deltaMAP) in sodium deficient rhesus monkeys after iv administration (dose 0.1 mg/kg). The class given is functional, Cercopithecidae, Artery. In a few lines: as §2
A further assay has as its target T2, Renin (Homo sapiens, UniProt P00797).
T2 sequence (P00797 whole entry): T1 sequence (whole entry)
As to the kind of experiment: Inhibition of human plasma renin. It counts as cell-free.

In assay [5] the test system is Rhesus monkey. As to the kind of experiment: In vivo effect on heart rate(peak deltaHR) in sodium deficient rhesus monkeys after iv administration (dose 0.34 mg/kg). It counts as functional, Cercopithecidae.
Assay [6] addresses T1, Renin (Homo sapiens). As to the kind of experiment: In vivo inhibition of plasma renin activity in sodium deficient rhesus monkeys after iv administration (dose 0.34 mg/kg, determined at peak deltaMAP). Details: dose 0.34 mg/kg. To be noted: Cercopithecidae, target entry is the homologue from another species, at 0.34 mg/kg. The class given is functional, organism-based.
For assay [7], the system named is Rhesus monkey. As to the kind of experiment: Half life of hypotensive effect in sodium deficient rhesus monkeys after iv administration (dose 0.34 mg/kg). On the set-up: dose 0.34 mg/kg. The class given is functional, organism-based. To be noted: Cercopithecidae.
Assay [8] deals with Rhesus monkey. As to the kind of experiment: In vivo effect on mean arterial pressure(peak deltaMAP) in sodium deficient rhesus monkeys after iv administration (dose 0.34 mg/kg). It counts as functional, Cercopithecidae, Artery.
In assay [9] the test system is Rhesus monkey. As to the kind of experiment: In vivo effect on mean arterial pressure(peak deltaMAP) in sodium deficient rhesus monkeys after iv administration (dose 0.063 mg/kg). The class given is functional, Cercopithecidae, Artery. In a few lines: as §2
Assay [10] has as its system Rhesus monkey. In words: Half life of hypotensive effect in sodium deficient rhesus monkeys after iv administration (dose 0.063 mg/kg). Details: dose 0.063 mg/kg. To be noted: Cercopithecidae. It counts as functional, organism-based. In outline:
as §2

The subject of assay [11] is Rhesus monkey. In words: In vivo effect on heart rate(peak deltaHR) in sodium deficient rhesus monkeys after iv administration (dose 0.063 mg/kg). The class given is functional, Cercopithecidae. In a few lines: as §2
Assay [12] concerns the target T1, Renin (Homo sapiens). In words: In vivo inhibition of plasma renin activity in sodium deficient rhesus monkeys after iv administration (dose 0.063 mg/kg, determined at peak deltaMAP). The conditions noted are these: Cercopithecidae, target entry is the homologue from another species, at 0.063 mg/kg. On the set-up: dose 0.063 mg/kg. It counts as functional, organism-based. In outline: as §1

Regarding `CC(C)(C)OC(=O)N[C@@H](Cc1ccccc1)C(=O)N[C@@H](Cc1c[nH]cn1)C(=O)N[C@@H](CC1CCCCC1)[C@@H](O)CS(=O)(=O)CC(=O)NCCN1CCOCC1`, the inhibition against Renin (Homo sapiens) [1] came out at 88%. Also, the “Peak deltaHR” value in the assay on Rhesus monkey [2] is given as -18 beats min-1. This molecule came in with a T1/2 in the assay with Rhesus monkey [3] of less than 10 min. Also, the “Peak deltaMAP” value in the assay with Rhesus monkey [4] is given as -15 mmHg.

`CC(C)(C)OC(=O)N[C@@H](Cc1ccccc1)C(=O)N[C@@H](Cc1cnc[nH]1)C(=O)N[C@@H](CC1CCCCC1)[C@@H](O)CS(=O)(=O)CC(=O)NCCN1CCOCC1`: the IC50 at Renin stood at 0.0094 µM.

As to `CC(C)(C)OC(=O)N[C@@H](Cc1ccccc1)C(=O)N[C@@H](Cc1cnc[nH]1)C(=O)N[C@@H](CC1CCCCC1)[C@@H](O)CSCC(=O)NCc1ccncc1`, it took 0.092 µM to reach half-maximal inhibition against Renin (IC50).

As to `CC(C)CC(SC[C@H](O)[C@H](CC1CCCCC1)NC(=O)[C@H](Cc1cnc[nH]1)NC(=O)[C@H](Cc1ccccc1)NC(=O)OC(C)(C)C)C(=O)NCCN1CCOCC1` (some centres undefined), at Renin, the IC50 stood at 0.073 µM.

At Renin, `CC(C)CC(C(=O)NCCN1CCOCC1)S(=O)(=O)C[C@H](O)[C@H](CC1CCCCC1)NC(=O)[C@H](Cc1c[nH]cn1)NC(=O)[C@H](Cc1ccccc1)NC(=O)OC(C)(C)C` (some centres undefined) yielded an IC50 of 0.077 µM.

With `CC(C)(C)OC(=O)N[C@@H](Cc1ccccc1)C(=O)N[C@@H](Cc1c[nH]cn1)C(=O)N[C@@H](CC1CCCCC1)[C@@H](O)CSc1nnnn1CCc1ccncc1`, in the assay on Rhesus monkey [5], the “Peak deltaHR” value was 1 beats min-1. In addition, the inhibition against Renin (Homo sapiens) [6] is 95%. In the assay on Rhesus monkey [7], this molecule yielded a T1/2 of less than 10 min. For the same molecule, the “Peak deltaMAP” value with Rhesus monkey [8] was -22 mmHg.

As to `CC(C)(C)OC(=O)N[C@@H](Cc1ccccc1)C(=O)N[C@@H](Cc1c[nH]cn1)C(=O)N[C@@H](CC1CCCCC1)[C@@H](O)CS(=O)(=O)CC(=O)NC1C[N+]2([O-])CCC1CC2` (some centres undefined), half-maximal inhibition on Renin (IC50) was put at 0.0042 µM.

Regarding `CC(C)(C)S(=O)(=O)[C@@H](Cc1ccccc1)C(=O)N[C@@H](Cc1c[nH]cn1)C(=O)N[C@@H](CC1CCCCC1)[C@@H](O)CS(=O)(=O)CC(=O)NCCN1CCOCC1`, the “Peak deltaMAP” value in the assay on Rhesus monkey [9] is -20.5 mmHg. In the assay on Rhesus monkey [10], the T1/2 was less than 10 min. Besides, the “Peak deltaHR” value in the assay on Rhesus monkey [11] is on record as -13 beats min-1. Besides, the inhibition on Renin (Homo sapiens) [12] came to 94%. The same molecule displayed an IC50 on Renin of 0.0072 µM.

For `CC(C)CC(C(=O)NCCN1CCOCC1)[S+]([O-])C[C@H](O)[C@H](CC1CCCCC1)NC(=O)[C@H](Cc1cnc[nH]1)NC(=O)[C@H](Cc1ccccc1)NC(=O)OC(C)(C)C` (some centres undefined), half-maximal inhibition against Renin (IC50) required 0.088 µM.
